# Assay outcomes as filed in PubChem BioAssay.
# Shown are actives, neighbours in structure and some others; about 2.9% of the full set was active somewhere.
# TRPC6 inh – mouse TRPC6 channel inhibition; HEK293-TRPC6, membrane potential dye, ACh-evoked depolarization; active compounds read low; B-score at 10 µM; actives 1.1% (n = 310,000);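 active = B-score under library mean minus 3 SD, initial fluorescence not abnormally high, positive integrated signal ratio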;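 also: B-score derived from integrated fluorescence ratio over the kinetic read; more negative B-score means stronger inhibition of depolarization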
# TRPC4 block – blocks the mouse TRPC4 cation channel | Q9QUQ5 | HEK293 TRPC4beta/mu-opioid, DAMGO-evoked Fluo4 calcium flux; active compounds read low | B-score at 10 µM | actives 0.39% (n = 300,000) | AID 2247;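 active = B-score over 3 SD under the library average, no early fluorescence shift, positive overall ratio signal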
#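 Material: HEK293 cells with stable TRPC4beta plus mu-opioid receptor expression; probe or stimulus: DAMGO in two steps, submaximal then maximal; technique: Fluo4 calcium fluorescence by kinetic imaging, 5 s 1 Hz baseline; measure: integrated fluorescence ratio relative to baseline, converted to per-well B score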
# TRPC6 act – activates the mouse TRPC6 cation channel. B-score at 10 µM. Q61143. HEK293-TRPC6 membrane potential dye fluorescence; active compounds read high. actives 0.13% (n = 310,000);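 active = B-score of the integrated fluorescence ratio above library mean plus 3 SD, and starting fluorescence ratio within library mean plus 5 SD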;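 also: higher score means more depolarization so channel activation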
# TRPC4 act – opens the mouse TRPC4 cation channel. HEK293 TRPC4beta/mu-opioid, Fluo4 calcium fluorescence; active compounds read high. actives 0.49% (n = 310,000). Q9QUQ5. B-score at 10 µM. AID 2237;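 active = B-score above 5 SD of library B-scores, and initial fluorescence ratio not above library mean plus 5 SD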;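 also: positive B-score marks a calcium rise read as TRPC4 activation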
#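 System: HEK293 cells stably co-expressing mouse TRPC4beta and mu-opioid receptor; Schedule: Fluo4 dye loading 45 min at room temperature, 110 s recording; Detection: Fluo4 fluorescence, kinetic; Evaluation: B-scored integrated calcium fluorescence ratio; Controls: buffer (low) and maximal DAMGO (high).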
# Kir21 inh – blocks the mouse Kir2.1 inward-rectifier potassium channel; HEK293-Kir2.1, FluxOR thallium flux fluorescence; active compounds read low; AID 1672; actives 0.85% (n = 310,000); B-score at 10 µM;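 active = fluorescence ratio B-score at or below minus 3 SD of library scores, with starting-brightness B-score within 2 SD, cut at about -4.2 in these data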;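 also: channel flux triggered by added potassium and thallium sulfate stimulus; B-score of peak minus minimum fluorescence over baseline after thallium stimulus; more negative B-score means stronger Kir2.1 block with less thallium influx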
# Target sequence (P35561 whole entry, looked up): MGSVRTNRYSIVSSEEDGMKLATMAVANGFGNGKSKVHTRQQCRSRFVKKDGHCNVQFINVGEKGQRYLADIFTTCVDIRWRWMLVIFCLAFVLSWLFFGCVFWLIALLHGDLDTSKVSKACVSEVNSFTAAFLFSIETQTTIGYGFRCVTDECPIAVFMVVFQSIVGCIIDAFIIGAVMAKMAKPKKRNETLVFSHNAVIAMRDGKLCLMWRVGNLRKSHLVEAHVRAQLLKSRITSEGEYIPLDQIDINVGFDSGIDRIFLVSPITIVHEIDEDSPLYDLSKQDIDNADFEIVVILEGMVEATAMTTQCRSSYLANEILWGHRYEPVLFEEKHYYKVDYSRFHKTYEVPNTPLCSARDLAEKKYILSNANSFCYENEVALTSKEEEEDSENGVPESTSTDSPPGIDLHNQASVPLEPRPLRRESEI
# TRPC4 PAM – allosterically enhances the mouse TRPC4 cation channel; Q9QUQ5; HEK293 TRPC4beta/mu-opioid, DAMGO EC20, Fluo-4 Ca2+ flux; active compounds read high; B-score at 10 µM; actives 0.42% (n = 310,000); AID 2227;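 active = B-score of calcium response area above 5 SD of library B-scores, with initial fluorescence ratio within 5 SD of library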;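 also: B-score of integrated fluorescence ratio over time as area under calcium response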
# TRPC4 spec 2 – mouse TRPC4 off-target activity of TRPC6 inhibitors, second screen. actives 42% (n = 920). shares compounds with TRPC6 inh. inhibition, % at 10 µM. HEK293 TRPC4/MOR, membrane potential dye fluorescence; channel activated by saturating DAMGO dose;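 active = compounds whose fluorescence signal differed from control wells by over 3 SD, either direction, in both duplicate plates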
# TRPC4 spec – selectivity of TRPC6 inhibitors: effect on mouse TRPC4. HEK293 TRPC4/mu-opioid, membrane potential fluorescence. activity change, negative = inhibition, % at 10 µM. actives 61% (n = 920). AID 2777. shares compounds with TRPC6 inh;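 active = rise or fall in signal beyond 3 SD of buffer-only wells in both replicate plates, either sign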;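 also: integrated kinetic ratio of fluorescence range over baseline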
# HEK293 MPD ctr 2-1 – second check of TRPC6 inhibitor effects in parental HEK293 cells; shares compounds with TRPC6 inh; AID 2779; actives 31% (n = 920); signal change vs control, % at 10 µM; parental HEK293 membrane potential dye fluorescence; maximal acetylcholine challenge after compound addition;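 active = membrane potential signal moving either way by over 3 SD of the maximum-effect control, in both duplicate plates, meaning non-specific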
# HEK293 MPD ctr-1 – parental HEK293 nonspecific activity of TRPC6 inhibitors. actives 60% (n = 920). parental HEK293 membrane potential dye fluorescence. membrane potential signal change, % at 10 µM. shares compounds with TRPC6 inh;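 active = membrane potential signal shifting up or down by more than 3 SD of buffer-only wells, on both duplicate plates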
# HEK293 MPD ctr-2 – counter-screen for TRPC6 modulators: effect in parental HEK293 cells. shares compounds with TRPC6 inh. membrane potential dye fluorescence. membrane potential signal change, % at 10 µM. actives 51% (n = 2,400);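 active = membrane potential signal moves up or down beyond 5 SD from buffer-only wells, on both duplicate plates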
# HEK293 MPD ctr 2-2 – second check of TRPC6 modulator effects in parental HEK293 cells; AID 488926; actives 14% (n = 2,400); membrane potential dye fluorescence; after compound, maximal acetylcholine stimulation; shares compounds with TRPC6 inh; inhibition, % at 10 µM;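 active = membrane potential signal drops by more than 5 SD from the mean control signal, in both duplicate plates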;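 also: plate controls were acetylcholine ECmax control wells for no effect and buffer only wells for full effect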
# TRPC4 ctr mod – tests whether TRPC6 modulators also affect mouse TRPC4; percent change from control (negative = decrease, positive = increase), % at 10 µM; shares compounds with TRPC6 inh; HEK293 TRPC4/mu-opioid, membrane potential fluorescence; actives 69% (n = 2,400);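 active = membrane potential signal moved up or down beyond 5 SD of buffer control wells, in both duplicate plates, actives on both sides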;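 also: plate controls were assay buffer wells for no effect and DAMGO maximal-effect wells for full effect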
# TRPC4/MOR inh 2 – second selectivity test of TRPC6 modulators against mouse TRPC4; shares compounds with TRPC6 inh; actives 55% (n = 2,400); HEK293 TRPC4/mu-opioid, membrane potential dye fluorescence; stimulated with maximal-effect DAMGO; inhibition, % at 10 µM;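 active = drop in membrane potential signal beyond 5 SD of the control wells in both duplicate plates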;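 also: TRPC4 counter screen for TRPC6 hits run under conditions tuned for TRPC6 not TRPC4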
# TRPC6 inh conf – confirmation of mouse TRPC6 inhibitors; shares compounds with TRPC6 inh; HEK293-TRPC6, membrane potential dye, ACh-evoked depolarization; inhibition, % at 10 µM; actives 43% (n = 3,300);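 active = fluorescence ratio falls more than 5 SD below the full-stimulation control mean, in both duplicate runs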;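 also: integrated fluorescence ratio of peak minus minimum over baseline after agonist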
# TRPC6 act confirm – mouse TRPC6 activator confirmation; shares compounds with TRPC6 inh; HEK293-TRPC6 membrane potential dye fluorescence, FDSS; activation, % at 10 µM; actives 11% (n = 2,800);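 active = ratio signal rise beyond 5 SD above unstimulated control wells' mean, seen in both duplicate runs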;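 also: plate controls were buffer EC0 wells for no effect and acetylcholine ECmax response for full effect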
# Active calls of the source: *; i = inactive; . = no result shown; + = active, no number.
SMILES,TRPC6 inh,TRPC4 block,TRPC6 act,TRPC4 act,Kir21 inh,TRPC4 PAM,TRPC4 spec 2,TRPC4 spec,HEK293 MPD ctr 2-1,HEK293 MPD ctr-1,HEK293 MPD ctr-2,HEK293 MPD ctr 2-2,TRPC4 ctr mod,TRPC4/MOR inh 2,TRPC6 inh conf,TRPC6 act confirm
O=C(Oc1ccc2c(c1)OCC2=O)c1ccccc1,-5.8*,i,i,i,-0.76,i,.,.,.,.,i,i,i,i,i,.
COC(=O)CSc1nc2sc3c(c2c(=O)n1C1CCCCC1)CCN(C)C3,-9.41*,i,i,i,1.14,i,78.0%*,i,i,-212.0%*,.,.,.,.,i,i
COc1cccc(CNc2nc3ccccc3n2CCN2CCCCC2)c1,-6.08*,i,i,i,-0.11,i,.,.,.,.,i,i,i,55.5%*,35.0%*,i
Cc1ccccc1OCC(=O)NCCS(=O)(=O)N1CCN(c2ccc(F)cc2)CC1,-10.4*,i,i,i,0.4,i,i,i,i,i,.,.,.,.,94.7%*,.
C=CCn1c(Oc2cc(C)ccc2C)nc2c1c(=O)n(C)c(=O)n2C,-6.18*,i,i,i,0.73,i,.,.,.,.,139.5%*,i,29.5%*,41.0%*,i,.
C=C(C)Cc1c(C)c(C#N)c2nc3ccccc3n2c1NCCCN(C)C,-7.25*,i,i,i,-2.14,i,48.5%*,-16.1%*,i,-353.5%*,.,.,.,.,i,i
CCOC(=O)c1cnc2ccc(OC)cc2c1NCCN1CCOCC1,i,i,i,i,1.5,i,.,.,.,.,.,.,.,.,.,.
CCN1CCCC1CNC(=O)c1ccc(Sc2ccccc2Cl)c([N+](=O)[O-])c1 (centres undefined),-7.06*,i,i,i,-0.86,i,.,.,.,.,i,i,i,44.0%*,42.5%*,i
COc1ccc2nc(C)cc(Nc3ccc(N4CCN(C)CC4)cc3)c2c1,-9.6*,i,i,i,1.31,i,57.0%*,-23.6%*,-94.5%*,-291.5%*,.,.,.,.,85.7%*,i
CC(C)C(O)(C#CCN1CCCC1)c1ccccc1 (centres undefined),-5.94*,i,i,i,-1.07,i,.,.,.,.,i,64.5%*,11.0%*,i,67.5%*,.
